From ChEMBL document CHEMBL5257059, “Pyridine-Based 1,2,4-Triazolo-Tethered Indole Conjugates Potentially Affecting TNKS and PI3K in Colorectal Cancer” (ACS Med Chem Lett, 2023)
The source made the active and inactive calls. The rule behind the calls is not given here.

What was measured:
HT-29 [1] = experiment: Induction of apoptosis in human HT29 cells assessed as increase in early apoptotic cells at 4 uM incubated for 24 hrs by annexin V/PI staining based flow cytometry analysis; format: functional, cell-based
Procedure, shortened: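 Annexin/PI double staining of HT-29 cells after 24 h exposure at 1, 2 or 4 μM. Flow cytometry gated early apoptotic, late apoptotic and necrotic populations, reported as % of cells. Comparison to untreated control used two-way ANOVA followed by Tukey's post hoc analysis.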

A549 = experiment: Antiproliferative activity against human A549 cells assessed as inhibition of cell growth incubated for 24 hrs by MTT assay; format: functional, cell-based; settings: A549, 24 h
HT-29 [2] = experiment: Induction of ROS generation in human HT-29 cells at 4 uM by CM-H2DCFDA fluorescent probe based flow cytometry analysis (reference value: 0.528%); format: functional
[3] = target: 182 kDa tankyrase-1-binding protein (Homo sapiens) (UniProt Q9C0C2); experiment: Inhibition of TAB-182 phosphorylation in human HT-29 cells at 4 uM incubated for 72 hrs by Western blot analysis; format: cell-based
Sequence of 182 kDa tankyrase-1-binding protein (Homo sapiens) (Q9C0C2 whole entry): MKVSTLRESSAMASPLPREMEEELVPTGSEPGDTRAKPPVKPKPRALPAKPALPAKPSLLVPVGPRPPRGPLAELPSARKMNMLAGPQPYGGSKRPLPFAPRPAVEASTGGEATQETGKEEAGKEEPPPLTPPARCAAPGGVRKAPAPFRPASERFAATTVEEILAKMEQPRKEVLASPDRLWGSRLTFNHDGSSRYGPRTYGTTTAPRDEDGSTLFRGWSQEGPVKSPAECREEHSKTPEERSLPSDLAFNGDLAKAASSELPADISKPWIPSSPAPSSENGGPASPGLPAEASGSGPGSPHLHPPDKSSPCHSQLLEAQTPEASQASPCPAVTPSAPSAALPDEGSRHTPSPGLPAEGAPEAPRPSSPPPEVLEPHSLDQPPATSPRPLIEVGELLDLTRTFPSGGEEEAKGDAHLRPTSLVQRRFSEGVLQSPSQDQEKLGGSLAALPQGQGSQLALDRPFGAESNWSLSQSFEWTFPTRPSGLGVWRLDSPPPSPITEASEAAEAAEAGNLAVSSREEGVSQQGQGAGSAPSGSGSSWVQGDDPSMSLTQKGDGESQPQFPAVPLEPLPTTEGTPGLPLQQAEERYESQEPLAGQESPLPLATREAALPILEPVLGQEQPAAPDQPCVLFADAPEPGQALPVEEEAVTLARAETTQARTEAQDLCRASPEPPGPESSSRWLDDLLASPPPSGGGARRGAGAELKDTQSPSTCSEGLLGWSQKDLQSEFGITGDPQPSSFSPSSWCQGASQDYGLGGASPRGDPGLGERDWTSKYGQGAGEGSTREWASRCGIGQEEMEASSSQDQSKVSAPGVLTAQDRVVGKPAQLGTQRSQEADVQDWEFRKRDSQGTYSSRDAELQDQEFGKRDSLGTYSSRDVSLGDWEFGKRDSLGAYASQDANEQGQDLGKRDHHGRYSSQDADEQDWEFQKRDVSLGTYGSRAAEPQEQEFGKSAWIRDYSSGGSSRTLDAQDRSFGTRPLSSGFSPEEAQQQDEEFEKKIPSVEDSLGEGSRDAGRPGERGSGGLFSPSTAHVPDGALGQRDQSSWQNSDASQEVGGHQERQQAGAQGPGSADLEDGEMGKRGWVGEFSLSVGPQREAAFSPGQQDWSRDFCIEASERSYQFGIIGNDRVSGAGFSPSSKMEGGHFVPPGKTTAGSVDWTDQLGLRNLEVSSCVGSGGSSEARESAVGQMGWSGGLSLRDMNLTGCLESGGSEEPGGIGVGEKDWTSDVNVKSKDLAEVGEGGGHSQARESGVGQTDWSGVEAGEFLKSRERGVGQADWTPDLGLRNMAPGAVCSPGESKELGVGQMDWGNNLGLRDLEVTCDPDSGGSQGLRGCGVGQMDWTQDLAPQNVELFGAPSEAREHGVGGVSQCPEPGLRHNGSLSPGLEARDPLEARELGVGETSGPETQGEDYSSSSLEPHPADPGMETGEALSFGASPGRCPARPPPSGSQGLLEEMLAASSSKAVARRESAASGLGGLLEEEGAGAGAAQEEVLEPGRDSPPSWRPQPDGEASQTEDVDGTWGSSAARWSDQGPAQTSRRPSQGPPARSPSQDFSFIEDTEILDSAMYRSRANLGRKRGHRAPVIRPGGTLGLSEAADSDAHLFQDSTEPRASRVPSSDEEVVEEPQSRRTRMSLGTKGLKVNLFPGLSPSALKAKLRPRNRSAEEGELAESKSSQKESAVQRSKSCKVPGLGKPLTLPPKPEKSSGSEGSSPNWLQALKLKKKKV

Caco-2 = experiment: Antiproliferative activity against human Caco-2 cells assessed as inhibition of cell growth incubated for 24 hrs by MTT assay; format: functional, cell-based; settings: Caco-2, 24 h
HT-29 [4] = experiment: Induction of mitochondrial ROS generation in human HT-29 cells at 4 uM by MitoSOX red dye based flow cytometry analysis; format: functional, cell-based
Procedure, shortened: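 Mitochondrial superoxide in HT-29 cells was read with the mitochondria-localizing MitoSOX Red probe after treatment at 1, 2 or 4 μM. Flow cytometry histograms were acquired on 10,000 cells, and results were expressed as mean fluorescence intensity. Versus control, significance was tested by one-way ANOVA with Tukey's post hoc test.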

A 172 = experiment: Antiproliferative activity against human A-172 cells assessed as inhibition of cell growth incubated for 24 hrs by MTT assay; format: functional, cell-based; settings: A 172, 24 h
HT-29 [5] = experiment: Inhibition of nuclear translocation of NFkappaB in human HT-29 cells assessed as reduction in NFkappaB expression in nucleus by immunofluorescence based confocal microscopic analysis; format: functional, cell-based
Procedure, shortened: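 HT-29 colon cancer cells were treated with test compounds, then immunostained for NF-κB and co-stained for F-actin. Nuclear NF-κB signal was read by immunofluorescence imaging.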

HT-29 [6] = experiment: Inhibition of pan-AKT protein expression in human HT-29 cells at 4 uM incubated for 72 hrs by Western blot analysis; format: functional, cell-based
HT-29 [7] = experiment: Inhibition of APC protein expression in human HT-29 cells at 4 uM incubated for 72 hrs by Western blot analysis; format: functional, cell-based
HT-29 [8] = experiment: Antiproliferative activity against human HT-29 cells assessed as inhibition of cell growth incubated for 24 hrs by MTT assay; format: functional, cell-based; settings: HT-29, 24 h
HT-29 [9] = experiment: Inhibition of GSK-3beta protein expression in human HT-29 cells at 4 uM incubated for 72 hrs by Western blot analysis; format: functional, cell-based
HT-29 [10] = experiment: Inhibition of beta-catenin protein expression in human HT-29 cells at 4 uM incubated for 72 hrs by Western blot analysis; format: functional, cell-based
HT-29 [11] = experiment: Downregulation of PI3K-p85 expression in human HT-29 cells by immunofluorescence based confocal microscopic analysis; format: functional, cell-based
Procedure, shortened: (§1)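 HT-29 cells were stained for F-actin with Phalloidin Red alongside immunofluorescent staining of PI3K-p85 (or NF-κB), then examined by fluorescence imaging for actin-filament integrity and p85 signal.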

HT-29 [12] = experiment: Cytotoxicity against human HT-29 cells assessed as damage of actin filament by F-actin/phalloidin red staining based confocal microscopic analysis; format: functional, cell-based; procedure, shortened: as §1
DLD-1 = experiment: Antiproliferative activity against human DLD-1 cells assessed as inhibition of cell growth incubated for 24 hrs by MTT assay; format: functional, cell-based; settings: DLD-1, 24 h
HT-29 [13] = experiment: Inhibition of phosphorylated GSK-3beta protein expression in human HT-29 cells at 4 uM incubated for 72 hrs by Western blot analysis; format: functional, cell-based
[14] = Antiproliferative activity against human Tera-1 cells assessed as inhibition of cell growth incubated for 24 hrs by MTT assay; format: functional, cell-based; settings: Tera-1, 24 h
[15] = target: Phosphatidylinositol 3-kinase regulatory subunit alpha (Homo sapiens) (UniProt P27986); experiment: Inhibition of PI3K-P85 phosphorylation in human HT-29 cells at 1 uM incubated for 72 hrs by Western blot analysis; format: cell-based
Sequence of Phosphatidylinositol 3-kinase regulatory subunit alpha (Homo sapiens) (P27986 whole entry): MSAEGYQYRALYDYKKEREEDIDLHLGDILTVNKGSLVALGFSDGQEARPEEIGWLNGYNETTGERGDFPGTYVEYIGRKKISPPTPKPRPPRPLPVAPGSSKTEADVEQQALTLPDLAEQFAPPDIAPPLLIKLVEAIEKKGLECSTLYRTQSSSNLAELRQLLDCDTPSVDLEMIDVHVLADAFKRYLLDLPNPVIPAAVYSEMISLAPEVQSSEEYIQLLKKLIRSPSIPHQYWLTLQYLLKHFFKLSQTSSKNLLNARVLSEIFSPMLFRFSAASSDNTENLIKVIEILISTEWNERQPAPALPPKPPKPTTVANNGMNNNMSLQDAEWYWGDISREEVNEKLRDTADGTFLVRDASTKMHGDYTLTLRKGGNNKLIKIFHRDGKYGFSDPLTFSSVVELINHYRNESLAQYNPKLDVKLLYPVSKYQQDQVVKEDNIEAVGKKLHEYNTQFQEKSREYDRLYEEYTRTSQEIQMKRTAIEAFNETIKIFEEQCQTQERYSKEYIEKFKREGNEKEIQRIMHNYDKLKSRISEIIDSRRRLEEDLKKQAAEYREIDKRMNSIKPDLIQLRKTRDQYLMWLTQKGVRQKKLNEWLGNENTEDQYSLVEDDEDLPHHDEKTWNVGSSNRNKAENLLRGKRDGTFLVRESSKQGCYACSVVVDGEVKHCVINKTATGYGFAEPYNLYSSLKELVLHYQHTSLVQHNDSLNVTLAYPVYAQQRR

[16] = target: T1, Catenin beta-1 (Homo sapiens) (UniProt P35222); experiment: Inhibition of beta-catenin phosphorylation in human HT-29 cells at 1 uM incubated for 72 hrs by Western blot analysis; format: cell-based
T1 sequence (whole entry): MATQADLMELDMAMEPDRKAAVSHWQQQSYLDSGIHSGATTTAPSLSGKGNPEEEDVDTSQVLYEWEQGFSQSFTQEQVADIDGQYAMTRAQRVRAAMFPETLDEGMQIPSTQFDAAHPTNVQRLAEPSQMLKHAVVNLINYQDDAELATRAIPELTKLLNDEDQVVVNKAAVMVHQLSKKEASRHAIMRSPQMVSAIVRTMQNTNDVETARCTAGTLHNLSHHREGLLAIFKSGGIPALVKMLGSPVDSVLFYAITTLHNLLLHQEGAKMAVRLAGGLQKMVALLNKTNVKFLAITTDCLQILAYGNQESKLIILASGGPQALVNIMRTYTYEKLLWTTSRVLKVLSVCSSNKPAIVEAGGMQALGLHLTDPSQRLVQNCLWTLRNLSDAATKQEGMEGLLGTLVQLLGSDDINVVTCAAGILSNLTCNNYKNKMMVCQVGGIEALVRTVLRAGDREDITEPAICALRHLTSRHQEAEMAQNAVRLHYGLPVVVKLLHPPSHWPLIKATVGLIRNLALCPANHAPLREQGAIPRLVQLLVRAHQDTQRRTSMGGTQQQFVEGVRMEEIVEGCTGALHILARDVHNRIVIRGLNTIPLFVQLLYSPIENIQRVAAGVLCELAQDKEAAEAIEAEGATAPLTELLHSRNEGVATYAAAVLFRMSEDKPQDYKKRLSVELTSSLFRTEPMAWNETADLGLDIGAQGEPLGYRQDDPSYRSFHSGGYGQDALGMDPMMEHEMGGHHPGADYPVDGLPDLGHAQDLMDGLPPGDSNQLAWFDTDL

HT-29 [17] = experiment: Inhibition of phosphorylated GSK-3beta protein expression in human HT-29 cells at 1 uM incubated for 72 hrs by Western blot analysis; format: functional, cell-based
[18] = target: Glycogen synthase kinase-3 beta (Homo sapiens) (UniProt P49841); experiment: Inhibition of GSK3beta phosphorylation in human HT-29 cells at 1 uM incubated for 72 hrs by Western blot analysis; format: cell-based
Sequence of Glycogen synthase kinase-3 beta (Homo sapiens) (P49841 whole entry, looked up): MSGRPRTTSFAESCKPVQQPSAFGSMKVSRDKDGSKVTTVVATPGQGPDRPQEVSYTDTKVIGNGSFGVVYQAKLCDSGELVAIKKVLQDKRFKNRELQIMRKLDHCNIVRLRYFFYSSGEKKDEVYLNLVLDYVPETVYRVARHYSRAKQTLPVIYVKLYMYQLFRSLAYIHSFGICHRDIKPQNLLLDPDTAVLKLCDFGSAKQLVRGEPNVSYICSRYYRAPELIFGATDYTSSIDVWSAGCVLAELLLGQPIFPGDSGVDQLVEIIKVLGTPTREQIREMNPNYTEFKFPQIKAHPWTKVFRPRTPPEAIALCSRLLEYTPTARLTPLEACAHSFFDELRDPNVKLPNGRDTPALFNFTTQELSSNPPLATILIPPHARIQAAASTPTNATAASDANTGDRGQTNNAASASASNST

HT-29 [19] = experiment: Induction of cell cycle arrest in human HT-29 cells assessed as accumulation of cells at G2/M phase at 1 uM incubated for 24 hrs by RNase/PI staining based flow cytometry analysis (reference value: 23.695 %); format: functional
HT-29 [20] = experiment: Inhibition of beta-catenin protein expression in human HT-29 cells at 2 uM incubated for 72 hrs by Western blot analysis; format: functional, cell-based
HT-29 [21] = experiment: Inhibition of AXIN-2 protein expression in human HT-29 cells at 2 uM incubated for 72 hrs by Western blot analysis; format: functional, cell-based
HT-29 [22] = experiment: Inhibition of GSK-3beta protein expression in human HT-29 cells at 2 uM incubated for 72 hrs by Western blot analysis; format: functional, cell-based
HT-29 [23] = experiment: Inhibition of beta-actin protein expression in human HT-29 cells at 2 uM incubated for 72 hrs by Western blot analysis; format: functional, cell-based

SMILES	IC50 (A549)	IC50 (Caco-2)	IC50 (A 172)	inhibition (HT-29 [5])	IC50 (HT-29 [8])	Activity (HT-29 [11])	Activity (HT-29 [12])	IC50 (DLD-1)	IC50 [14]	other results
COc1cccc(-n2c(SCCc3c[nH]c4ccccc34)nnc2-c2ccncc2)c1	25.1 µM	15.5 µM	26.8 µM	Active	3.6 µM	Active	Active	9.3 µM	19.4 µM	Activity (HT-29 [1]): Active; Activity (HT-29 [2]): 2.467%; inhibition [3]: Active; Activity (HT-29 [4]): Active; inhibition (HT-29 [6]): Active; inhibition (HT-29 [7]): Active; inhibition (HT-29 [9]): Active; inhibition (HT-29 [10]): Active; inhibition (HT-29 [13]): Active
COc1ccc(-n2c(SCCc3c[nH]c4ccccc34)nnc2-c2ccncc2)cc1	6.7 µM	3.9 µM	9 µM	Active	1 µM	Active	Active	7 µM	4.3 µM	inhibition [15]: Active; inhibition [16]: Active; inhibition (HT-29 [17]): Active; inhibition [18]: Active; Activity (HT-29 [19]): 22.841%
Fc1ccccc1-n1c(SCCc2c[nH]c3ccccc23)nnc1-c1ccncc1	5.3 µM	9.1 µM	9.5 µM	Active	2.4 µM	Active	Active	7 µM	10.5 µM	inhibition (HT-29 [20]): Active; inhibition (HT-29 [21]): Active; inhibition (HT-29 [22]): Active; inhibition (HT-29 [23]): Active
